According to ChEMBL document CHEMBL3580606, “One-pot reaction to obtain N,N'-disubstituted guanidines of pyrazolo[4,3-e][1,2,4]triazolo[1,5-c]pyrimidine scaffold as human A3 adenosine receptor antagonists” (J Med Chem, 2015):

biological target: T1, Adenosine receptor A1 (Homo sapiens) (UniProt P30542); experiment: (§1) Displacement of [3H]-DPCPX from human adenosine A1 receptor expressed in CHO cell membranes after 120 mins by scintillation counting analysis; parameters: concentration or dose not given beside the values; details: not given
T1 sequence (whole entry): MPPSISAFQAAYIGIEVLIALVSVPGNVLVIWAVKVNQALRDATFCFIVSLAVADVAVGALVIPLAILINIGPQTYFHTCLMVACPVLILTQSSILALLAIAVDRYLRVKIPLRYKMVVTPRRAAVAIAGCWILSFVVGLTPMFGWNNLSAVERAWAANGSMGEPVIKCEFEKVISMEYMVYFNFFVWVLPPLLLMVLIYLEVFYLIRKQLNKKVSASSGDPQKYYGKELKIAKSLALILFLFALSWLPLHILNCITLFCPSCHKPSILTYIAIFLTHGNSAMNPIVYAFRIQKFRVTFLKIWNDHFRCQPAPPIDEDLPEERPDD
In short: (§2)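 Membranes from transfected CHO cells in 50 mM Tris HCl pH 7.4 at 50 µg protein/assay, pretreated with adenosine deaminase 2 IU/ml. [3H]DPCPX 1 nM against 6-8 antagonist concentrations, 120 min at 25 °C. Non-specific binding defined with 1 µM DPCPX. GF/B filtration, then scintillation counting. Ki by Cheng-Prusoff, n=3-6, mean ± SEM.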

SMILES	inhibition
Cn1cc2c(nc(N=C(Nc3cccc(C(F)(F)F)c3)Nc3cccc(C(F)(F)F)c3)n3nc(-c4ccco4)nc23)n1	3%
Cn1cc2c(nc(N=C(Nc3ccc([N+](=O)[O-])cc3)Nc3ccc([N+](=O)[O-])cc3)n3nc(-c4ccco4)nc23)n1	1%
Cn1cc2c(nc(N=C(Nc3cccc(Cl)c3)Nc3cccc(Cl)c3)n3nc(-c4ccco4)nc23)n1	17%
Cn1cc2c(nc(N=C(Nc3ccc(Br)cc3)Nc3ccc(Br)cc3)n3nc(-c4ccco4)nc23)n1	1%
COc1ccc(NC(=Nc2nc3nn(C)cc3c3nc(-c4ccco4)nn23)Nc2ccc(OC)cc2)cc1	7%
Cn1cc2c(nc(N=C(NC3CCCCC3)NC3CCCCC3)n3nc(-c4ccco4)nc23)n1	25%
Cn1cc2c(nc(N=C(Nc3ccccc3)Nc3ccccc3)n3nc(-c4ccco4)nc23)n1	10%

biological target: T2, Adenosine receptor A1 (Homo sapiens, UniProt P30542); experiment: as §1; details: not given; in short: as §2
T2 sequence (P30542 whole entry): T1 sequence (whole entry)

SMILES	Ki
Cn1cc2c(nc(N=C(Nc3cccc(C(F)(F)F)c3)Nc3cccc(C(F)(F)F)c3)n3nc(-c4ccco4)nc23)n1	> 1000 nM
Cn1cc2c(nc(N=C(Nc3ccc([N+](=O)[O-])cc3)Nc3ccc([N+](=O)[O-])cc3)n3nc(-c4ccco4)nc23)n1	> 1000 nM
Cn1cc2c(nc(N=C(Nc3cccc(Cl)c3)Nc3cccc(Cl)c3)n3nc(-c4ccco4)nc23)n1	> 1000 nM
Cn1cc2c(nc(N=C(Nc3ccc(Br)cc3)Nc3ccc(Br)cc3)n3nc(-c4ccco4)nc23)n1	> 1000 nM
COc1ccc(NC(=Nc2nc3nn(C)cc3c3nc(-c4ccco4)nn23)Nc2ccc(OC)cc2)cc1	> 1000 nM
Cn1cc2c(nc(N=C(NC3CCCCC3)NC3CCCCC3)n3nc(-c4ccco4)nc23)n1	> 1000 nM
Cn1cc2c(nc(N=C(Nc3ccccc3)Nc3ccccc3)n3nc(-c4ccco4)nc23)n1	> 1000 nM

biological target: Adenosine receptor A2a (Homo sapiens, UniProt P29274); experiment: Displacement of [3H]-ZM241385 from human adenosine A2A receptor expressed in CHO cell membranes after 60 mins by scintillation counting analysis; details: not given
Sequence (P29274 whole entry): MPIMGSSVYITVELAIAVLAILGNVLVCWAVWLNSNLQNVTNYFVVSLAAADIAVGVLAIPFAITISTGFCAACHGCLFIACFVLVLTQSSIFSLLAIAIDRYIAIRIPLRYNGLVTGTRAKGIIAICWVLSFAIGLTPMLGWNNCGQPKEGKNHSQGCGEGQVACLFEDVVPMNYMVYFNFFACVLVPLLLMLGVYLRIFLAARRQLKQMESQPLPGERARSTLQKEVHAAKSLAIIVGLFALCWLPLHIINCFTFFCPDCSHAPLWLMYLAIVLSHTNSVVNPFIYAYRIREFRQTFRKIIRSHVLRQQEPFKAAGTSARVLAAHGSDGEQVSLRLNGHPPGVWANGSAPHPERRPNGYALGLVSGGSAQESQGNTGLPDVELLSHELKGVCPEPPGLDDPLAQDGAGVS
In short: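 Membranes from transfected CHO cells in 50 mM Tris HCl, 10 mM MgCl2, pH 7.4, at 50 µg protein/assay. [3H]ZM241385 2 nM with 6-8 competitor concentrations, 60 min at 4 °C. Non-specific binding defined with 1 µM ZM241385. Filtered on GF/B, bound radioactivity counted. Ki via Cheng-Prusoff, n=3-6, mean ± SEM.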

SMILES	Ki	inhibition
Cn1cc2c(nc(N=C(Nc3cccc(C(F)(F)F)c3)Nc3cccc(C(F)(F)F)c3)n3nc(-c4ccco4)nc23)n1	> 1000 nM	1%
Cn1cc2c(nc(N=C(Nc3ccc([N+](=O)[O-])cc3)Nc3ccc([N+](=O)[O-])cc3)n3nc(-c4ccco4)nc23)n1	> 1000 nM	1%
Cn1cc2c(nc(N=C(Nc3cccc(Cl)c3)Nc3cccc(Cl)c3)n3nc(-c4ccco4)nc23)n1	> 1000 nM	1%
Cn1cc2c(nc(N=C(Nc3ccc(Br)cc3)Nc3ccc(Br)cc3)n3nc(-c4ccco4)nc23)n1	> 1000 nM	10%
COc1ccc(NC(=Nc2nc3nn(C)cc3c3nc(-c4ccco4)nn23)Nc2ccc(OC)cc2)cc1	> 1000 nM	1%
Cn1cc2c(nc(N=C(NC3CCCCC3)NC3CCCCC3)n3nc(-c4ccco4)nc23)n1	> 1000 nM	3%
Cn1cc2c(nc(N=C(Nc3ccccc3)Nc3ccccc3)n3nc(-c4ccco4)nc23)n1	> 1000 nM	2%

biological target: T3, Adenosine receptor A3 (Homo sapiens, UniProt P0DMS8); experiment: Displacement of [3H]-MRE3008F20 from human adenosine A3 receptor expressed in CHO cell membranes after 120 mins by scintillation counting analysis; details: not given
T3 sequence (P0DMS8 whole entry): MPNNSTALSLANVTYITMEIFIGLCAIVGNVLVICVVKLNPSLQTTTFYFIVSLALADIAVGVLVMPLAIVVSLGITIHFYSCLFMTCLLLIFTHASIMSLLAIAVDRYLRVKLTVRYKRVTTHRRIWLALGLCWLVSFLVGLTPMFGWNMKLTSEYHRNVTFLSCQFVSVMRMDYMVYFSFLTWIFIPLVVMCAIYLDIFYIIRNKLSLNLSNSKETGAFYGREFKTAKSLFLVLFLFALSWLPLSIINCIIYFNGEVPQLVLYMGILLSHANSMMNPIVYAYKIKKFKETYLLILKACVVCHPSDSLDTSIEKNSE
In short: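 Membranes from transfected CHO cells in 50 mM Tris HCl, 10 mM MgCl2, 1 mM EDTA, pH 7.4, at 50 µg protein/assay. [3H]MRE3008F20 1 nM with 6-8 ligand concentrations, 120 min at 4 °C. Non-specific binding defined with 1 µM MRE3008F20. GF/B filtration, then scintillation counting. Ki by Cheng-Prusoff, n=3-6, mean ± SEM.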

SMILES	Ki
Cn1cc2c(nc(N=C(Nc3cccc(C(F)(F)F)c3)Nc3cccc(C(F)(F)F)c3)n3nc(-c4ccco4)nc23)n1	520 nM
Cn1cc2c(nc(N=C(Nc3ccc([N+](=O)[O-])cc3)Nc3ccc([N+](=O)[O-])cc3)n3nc(-c4ccco4)nc23)n1	18 nM
Cn1cc2c(nc(N=C(Nc3cccc(Cl)c3)Nc3cccc(Cl)c3)n3nc(-c4ccco4)nc23)n1	89 nM
Cn1cc2c(nc(N=C(Nc3ccc(Br)cc3)Nc3ccc(Br)cc3)n3nc(-c4ccco4)nc23)n1	345 nM
COc1ccc(NC(=Nc2nc3nn(C)cc3c3nc(-c4ccco4)nn23)Nc2ccc(OC)cc2)cc1	42 nM
Cn1cc2c(nc(N=C(NC3CCCCC3)NC3CCCCC3)n3nc(-c4ccco4)nc23)n1	29 nM
Cn1cc2c(nc(N=C(Nc3ccccc3)Nc3ccccc3)n3nc(-c4ccco4)nc23)n1	79 nM

biological target: T4, Adenosine receptor A3 (Homo sapiens) (UniProt P0DMS8); experiment: Antagonist activity at human adenosine A3 receptor expressed in CHO cells assessed as inhibition of Cl-IB-MECA-mediated suppression of forskolin-induced cyclic-AMP accumulation by scintillation counting analysis in presence of [3H]-cyclic AMP; format: cell-based; details: not given
T4 sequence (whole entry): T3 sequence (P0DMS8 whole entry)
In short: (§3)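 Preincubated at 37 °C. A2B: antagonism of NECA (100 nM)-stimulated cAMP. A3: forskolin 1 µM plus Cl-IB-MECA (100 nM). Stopped with cold 6% TCA, then ether-extracted. cAMP measured by competition protein binding with [3H]cAMP. KB derived by modified Cheng-Prusoff (Leff and Dougall), mean ± SEM.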

SMILES	Kb
Cn1cc2c(nc(N=C(Nc3cccc(C(F)(F)F)c3)Nc3cccc(C(F)(F)F)c3)n3nc(-c4ccco4)nc23)n1	537 nM
Cn1cc2c(nc(N=C(Nc3ccc([N+](=O)[O-])cc3)Nc3ccc([N+](=O)[O-])cc3)n3nc(-c4ccco4)nc23)n1	13 nM
Cn1cc2c(nc(N=C(Nc3cccc(Cl)c3)Nc3cccc(Cl)c3)n3nc(-c4ccco4)nc23)n1	74 nM
Cn1cc2c(nc(N=C(Nc3ccc(Br)cc3)Nc3ccc(Br)cc3)n3nc(-c4ccco4)nc23)n1	362 nM
COc1ccc(NC(=Nc2nc3nn(C)cc3c3nc(-c4ccco4)nn23)Nc2ccc(OC)cc2)cc1	42 nM
Cn1cc2c(nc(N=C(NC3CCCCC3)NC3CCCCC3)n3nc(-c4ccco4)nc23)n1	32 nM
Cn1cc2c(nc(N=C(Nc3ccccc3)Nc3ccccc3)n3nc(-c4ccco4)nc23)n1	67 nM

biological target: T5, Adenosine receptor A2b (Homo sapiens) (UniProt P29275); experiment: Antagonist activity at human adenosine A2B receptor expressed in CHO cells assessed as inhibition of NECA-stimulated cyclic AMP production by scintillation counting analysis in presence of [3H]-cyclic AMP; format: cell-based; parameters: inhibition: concentration or dose not given beside the values; details: not given; in short: as §3
T5 sequence (whole entry): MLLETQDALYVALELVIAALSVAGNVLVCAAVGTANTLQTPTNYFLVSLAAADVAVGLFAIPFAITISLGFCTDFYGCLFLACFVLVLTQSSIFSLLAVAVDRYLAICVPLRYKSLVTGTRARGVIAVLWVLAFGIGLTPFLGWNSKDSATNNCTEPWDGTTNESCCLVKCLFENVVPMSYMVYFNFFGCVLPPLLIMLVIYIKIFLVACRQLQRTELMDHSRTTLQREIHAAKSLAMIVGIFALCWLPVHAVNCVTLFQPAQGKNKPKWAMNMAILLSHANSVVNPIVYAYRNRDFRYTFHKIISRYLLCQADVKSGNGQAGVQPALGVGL

SMILES	Kb
Cn1cc2c(nc(N=C(Nc3cccc(C(F)(F)F)c3)Nc3cccc(C(F)(F)F)c3)n3nc(-c4ccco4)nc23)n1	> 1000 nM
Cn1cc2c(nc(N=C(Nc3ccc([N+](=O)[O-])cc3)Nc3ccc([N+](=O)[O-])cc3)n3nc(-c4ccco4)nc23)n1	> 1000 nM
Cn1cc2c(nc(N=C(Nc3cccc(Cl)c3)Nc3cccc(Cl)c3)n3nc(-c4ccco4)nc23)n1	> 1000 nM
Cn1cc2c(nc(N=C(Nc3ccc(Br)cc3)Nc3ccc(Br)cc3)n3nc(-c4ccco4)nc23)n1	> 1000 nM
COc1ccc(NC(=Nc2nc3nn(C)cc3c3nc(-c4ccco4)nn23)Nc2ccc(OC)cc2)cc1	> 1000 nM
Cn1cc2c(nc(N=C(NC3CCCCC3)NC3CCCCC3)n3nc(-c4ccco4)nc23)n1	> 1000 nM
Cn1cc2c(nc(N=C(Nc3ccccc3)Nc3ccccc3)n3nc(-c4ccco4)nc23)n1	> 1000 nM

same assay, conditions: concentration not given here

SMILES	inhibition
Cn1cc2c(nc(N=C(Nc3cccc(C(F)(F)F)c3)Nc3cccc(C(F)(F)F)c3)n3nc(-c4ccco4)nc23)n1	2%
Cn1cc2c(nc(N=C(Nc3ccc([N+](=O)[O-])cc3)Nc3ccc([N+](=O)[O-])cc3)n3nc(-c4ccco4)nc23)n1	1%
Cn1cc2c(nc(N=C(Nc3cccc(Cl)c3)Nc3cccc(Cl)c3)n3nc(-c4ccco4)nc23)n1	1%
Cn1cc2c(nc(N=C(Nc3ccc(Br)cc3)Nc3ccc(Br)cc3)n3nc(-c4ccco4)nc23)n1	1%
COc1ccc(NC(=Nc2nc3nn(C)cc3c3nc(-c4ccco4)nn23)Nc2ccc(OC)cc2)cc1	4%
Cn1cc2c(nc(N=C(NC3CCCCC3)NC3CCCCC3)n3nc(-c4ccco4)nc23)n1	4%
Cn1cc2c(nc(N=C(Nc3ccccc3)Nc3ccccc3)n3nc(-c4ccco4)nc23)n1	1%
